# ChEMBL document CHEMBL1121438, “Synthesis and antitumor activity of analogues of the antitumor antibiotic chartreusin” (J Med Chem, 1980)
# Assays:
# [1] = tested on: L1210; assay: Evaluated for growth inhibition against cultured L1210 cells after 48 hour drug exposure in trial 2 at a dose of 1.44*10e-8; type: functional, Mus musculus
# [2] = tested on: L1210; assay: Evaluated for growth inhibition against cultured L1210 cells after 48 hour drug exposure in trial 1 at a dose of 1.44*10e-9; type: functional, Mus musculus
# [3] = tested on: L1210; assay: Evaluated for growth inhibition against cultured L1210 cells after 48 hour drug exposure in trial 2 at a dose of 1.44*10e-9; type: functional, Mus musculus
# [4] = Partition coefficient (logP); type: physicochemical; conditions: octanol/water
# [5] = tested on: L1210; assay: Evaluated for growth inhibition against cultured L1210 cells after 48 hour drug exposure in trial 1 at a dose of 1.44*10e-8; type: functional, Mus musculus
# [6] = tested on: Mus musculus; assay: Evaluated % increase in life span in vivo against P388 Murine leukemia cells in trial 2 at a dose of 200 mg/kg; type: functional
# Outline: (§1)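 Male CDF1 mice (17-22 g) inoculated ip with 10^6 P388 cells on day 0. Six animals per dose level. Activity is the median increase in life span over untreated controls (% ILS); body weight change of test vs control measured on days 1 and 5.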
# [7] = tested on: L1210; assay: Evaluated for growth inhibition against cultured L1210 cells after 48 hour drug exposure in trial 2 at a dose of 1.45*10e-9; type: functional, Mus musculus
# [8] = tested on: Mus musculus; assay: Evaluated % increase in life span in vivo against P388 Murine leukemia cells in trial 1 at a dose of 200 mg/kg; type: functional; outline: as §1
# [9] = tested on: Mus musculus; assay: Evaluated % increase in life span in vivo against P388 Murine leukemia cells in trial 1 at a dose of 100 mg/kg; type: functional; outline: as §1
# [10] = tested on: L1210; assay: Evaluated for growth inhibition against cultured L1210 cells after 48 hour drug exposure in trial 1 at a dose of 1.45*10e-8; type: functional, Mus musculus
# [11] = tested on: Mus musculus; assay: Evaluated % increase in life span in vivo against P388 Murine leukemia cells in trial 2 at a dose of 100 mg/kg; type: functional; outline: as §1
# [12] = tested on: Mus musculus; assay: Evaluated % increase in life span in vivo against P388 Murine leukemia cells in trial 1 at a dose of 50 mg/kg; type: functional; outline: as §1
# [13] = tested on: L1210; assay: Evaluated for growth inhibition against cultured L1210 cells after 48 hour drug exposure in trial 2 at a dose of 1.45*10e-8; type: functional, Mus musculus
# [14] = tested on: Mus musculus; assay: Evaluated % increase in life span in vivo against P388 Murine leukemia cells in trial 1 at a dose of 12.5 mg/kg; type: functional; outline: as §1
# [15] = tested on: Mus musculus; assay: Evaluated % increase in life span in vivo against P388 Murine leukemia cells in trial 2 at a dose of 12.5 mg/kg; type: functional; outline: as §1
# [16] = tested on: L1210; assay: Evaluated for growth inhibition against cultured L1210 cells after 48 hour drug exposure in trial 1 at a dose of 1.45*10e-9; type: functional, Mus musculus
# [17] = tested on: Mus musculus; assay: Evaluated % increase in life span in vivo against P388 Murine leukemia cells in trial 2 at a dose of 25 mg/kg; type: functional; outline: as §1
# [18] = tested on: Mus musculus; assay: Evaluated % increase in life span in vivo against P388 Murine leukemia cells in trial 1 at a dose of 25 mg/kg; type: functional; outline: as §1
# [19] = tested on: Mus musculus; assay: Evaluated % increase in life span in vivo against P388 Murine leukemia cells in trial 2 at a dose of 50 mg/kg; type: functional; outline: as §1
# [20] = Partition coefficient (logP) (HPLC); type: physicochemical; conditions: octanol/water
# Outline: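 Relative log P by the reversed-phase LC method of McCall: octadecylsilyl column eluted with acetonitrile–water (1:1). The system was calibrated with a reference compound of known octanol/water log P, and log P values were derived from elution times.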
# [21] = Partition coefficient determined using pi values; type: physicochemical; conditions: octanol/water
# Outline: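 Calculated log P: the aglycon value was summed with the π value of the glycosyl substituent, using literature −2.84 for O-β-glucosyl and −3.24 for maltosyl.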
# [22] = tested on: L1210; assay: Evaluated for growth inhibition against cultured L1210 cells after 48 hour drug exposure in trial 1 at a dose of 1.65*10e-8; type: functional, Mus musculus
# [23] = tested on: L1210; assay: Evaluated for growth inhibition against cultured L1210 cells after 48 hour drug exposure in trial 1 at a dose of 1.65*10e-9; type: functional, Mus musculus
# [24] = tested on: L1210; assay: Evaluated for growth inhibition against cultured L1210 cells after 48 hour drug exposure in trial 2 at a dose of 1.65*10e-8; type: functional, Mus musculus
# [25] = tested on: L1210; assay: Evaluated for growth inhibition against cultured L1210 cells after 48 hour drug exposure in trial 2 at a dose of 1.65*10e-9; type: functional, Mus musculus
structure (smiles),measurement,setting,value
Cc1ccc2oc(=O)c3c(O)c4cccc(O[C@H]5O[C@H](C)[C@H](O)[C@H](O)[C@H]5O)c4c4oc(=O)c1c2c34,Inhibition,[1],100%
same,Inhibition,[2],71%
same,Inhibition,[3],65%
same,logP,[4],2.07
same,Inhibition,[5],100%
CO[C@H]1[C@@H](O)[C@@H](C)O[C@H](O[C@H]2[C@@H](Oc3cccc4c(O)c5c(=O)oc6ccc(C)c7c(=O)oc(c34)c5c67)O[C@H](C)[C@H](O)[C@@H]2O)[C@@H]1O,ILS at 200 mg/kg,[6],58%
same,Inhibition,[7],32%
same,ILS at 200 mg/kg,[8],43%
same,ILS at 100 mg/kg,[9],93%
same,Inhibition,[10],100%
same,ILS at 100 mg/kg,[11],45%
same,ILS at 50 mg/kg,[12],60%
same,Inhibition,[13],100%
same,ILS at 12.5 mg/kg,[14],46%
same,ILS at 12.5 mg/kg,[15],17%
same,Inhibition,[16],21%
same,ILS at 25 mg/kg,[17],56%
same,ILS at 25 mg/kg,[18],47%
same,logP,[4],1.8
same,ILS at 50 mg/kg,[19],54%
Cc1ccc2oc(=O)c3c(O)c4cccc(O[C@H]5O[C@H](CO)[C@@H](O)[C@H](O)[C@H]5O)c4c4oc(=O)c1c2c34,logP,[20],1.82
same,Inhibition,[7],47%
same,Inhibition,[10],100%
same,logP,[21],1.35
same,Inhibition,[13],97%
same,Inhibition,[16],59%
Cc1ccc2oc(=O)c3c(O)c4cccc(O)c4c4oc(=O)c1c2c34,Inhibition,[22],57%
same,Inhibition,[23],0%
same,Inhibition,[24],58%
same,logP,[4],4.19
same,Inhibition,[25],7%
